# Test results reported in ChEMBL document CHEMBL1157119, “1-(2-(2,2,2-trifluoroethoxy)ethyl-1H-pyrazolo[4,3-d]pyrimidines as potent phosphodiesterase 5 (PDE5) inhibitors” (Bioorg Med Chem Lett, 2010).
# The source made the active and inactive calls. The rule behind the calls is not given here.
# Key:
# [1] = molecular target: cGMP-specific 3',5'-cyclic phosphodiesterase (Homo sapiens, UniProt O76074); test: Inhibition of PDE5
# Rattus norvegicus [2] = species on record: Rattus norvegicus; test: Antihypertensive activity in spontaneously hypertensive rat assessed as decrease of mean arterial blood pressure; assay type: functional, Artery
# Outline: (§1)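 Spontaneously hypertensive rats were dosed orally, or IV in some cases, with compound levels and blood pressure monitored. The read-out was the decrease in mean arterial pressure (MAP), scored as + for a 10–15 mmHg drop and ++ for a drop of >15 mmHg. Oral dosing at 5 mg/kg was followed for up to 20 h post dose.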
# [3] = Selectivity ratio of IC50 for PDE11 to IC50 for PDE5
# Outline: (§2)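 The selectivity value is the IC50 at PDE11 or PDE6 divided by the IC50 at PDE5.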
# [4] = Metabolic stability in human liver microsomes assessed as compound remaining after 30 mins; assay type: ADME, Microsome; conditions: read-out: Stability
# [5] = Selectivity ratio of IC50 for PDE6 to IC50 for PDE5; outline: as §2
# [6] = Inhibition of PDE6
# hERG (KCNH2) = hERG (KCNH2) (Homo sapiens, UniProt Q12809); test: Displacement of [3H]dofetilide from human ERG expressed in HEK293 cells at 10 uM; assay type: cell-based; conditions: HEK293 cells that express human ERG, probe [3H]dofetilide
# Rattus norvegicus [7] = test: Antihypertensive activity in spontaneously hypertensive rat assessed as decrease of mean arterial blood pressure at 1.5 mg/kg, iv after 6 hrs; assay type: functional, Artery
# Outline: (§3)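 Spontaneously hypertensive rats received a single IV dose of 1.5 mg/kg. Mean arterial blood pressure was monitored after dosing, and the decrease in MAP was read at 2 h and 6 h post dose. Compound blood levels were also monitored, including the free fraction at 6 h.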
# Rattus norvegicus [8] = test: Antihypertensive activity in spontaneously hypertensive rat assessed as decrease of mean arterial blood pressure at 5 mg/kg, po up to 20 hrs; assay type: functional, organism-based; design: dose 5 mg/kg; conditions: Artery; outline: as §1
# [9] = Half life in Beagle dog at 0.2 mg/kg, iv; assay type: ADME, organism-based, Canis lupus familiaris; design: dose 0.2 mg/kg, route intravenous; conditions: in vivo
# Outline: (§4)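 Beagle dogs of about 10 kg were dosed at 0.2–0.5 mpk. From the plasma profile, terminal half-life was reported in h, clearance in mL/min/kg and steady-state volume of distribution in L/kg.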
# Rattus norvegicus [10] = test: Antihypertensive activity in spontaneously hypertensive rat assessed as decrease of mean arterial blood pressure at 1.5 mg/kg, iv after 2 hrs; assay type: functional, Artery; outline: as §3
# Rattus norvegicus [11] = test: Antihypertensive activity in spontaneously hypertensive rat assessed as decrease of mean arterial blood pressure at 5 mg/kg, po; assay type: functional, Artery; outline: as §1
# [12] = Clearance in Beagle dog at 0.2 mg/kg, iv; assay type: ADME, organism-based, Canis lupus familiaris; design: dose 0.2 mg/kg, route intravenous; conditions: in vivo; outline: as §4
# [13] = Volume of distribution at steady state in Beagle dog at 0.2 mg/kg, iv; assay type: ADME, organism-based, Canis lupus familiaris; design: dose 0.2 mg/kg, route intravenous; conditions: in vivo, read-out: Vdss; outline: as §4
# [14] = Half life in human liver microsomes; assay type: ADME, Microsome
# [15] = molecular target: Voltage-gated inwardly rectifying potassium channel KCNH2 (Homo sapiens, UniProt Q12809); test: Inhibition of human ERG expressed by patch clam electrophysiology assay
# Chain of Voltage-gated inwardly rectifying potassium channel KCNH2 (Q12809 whole entry): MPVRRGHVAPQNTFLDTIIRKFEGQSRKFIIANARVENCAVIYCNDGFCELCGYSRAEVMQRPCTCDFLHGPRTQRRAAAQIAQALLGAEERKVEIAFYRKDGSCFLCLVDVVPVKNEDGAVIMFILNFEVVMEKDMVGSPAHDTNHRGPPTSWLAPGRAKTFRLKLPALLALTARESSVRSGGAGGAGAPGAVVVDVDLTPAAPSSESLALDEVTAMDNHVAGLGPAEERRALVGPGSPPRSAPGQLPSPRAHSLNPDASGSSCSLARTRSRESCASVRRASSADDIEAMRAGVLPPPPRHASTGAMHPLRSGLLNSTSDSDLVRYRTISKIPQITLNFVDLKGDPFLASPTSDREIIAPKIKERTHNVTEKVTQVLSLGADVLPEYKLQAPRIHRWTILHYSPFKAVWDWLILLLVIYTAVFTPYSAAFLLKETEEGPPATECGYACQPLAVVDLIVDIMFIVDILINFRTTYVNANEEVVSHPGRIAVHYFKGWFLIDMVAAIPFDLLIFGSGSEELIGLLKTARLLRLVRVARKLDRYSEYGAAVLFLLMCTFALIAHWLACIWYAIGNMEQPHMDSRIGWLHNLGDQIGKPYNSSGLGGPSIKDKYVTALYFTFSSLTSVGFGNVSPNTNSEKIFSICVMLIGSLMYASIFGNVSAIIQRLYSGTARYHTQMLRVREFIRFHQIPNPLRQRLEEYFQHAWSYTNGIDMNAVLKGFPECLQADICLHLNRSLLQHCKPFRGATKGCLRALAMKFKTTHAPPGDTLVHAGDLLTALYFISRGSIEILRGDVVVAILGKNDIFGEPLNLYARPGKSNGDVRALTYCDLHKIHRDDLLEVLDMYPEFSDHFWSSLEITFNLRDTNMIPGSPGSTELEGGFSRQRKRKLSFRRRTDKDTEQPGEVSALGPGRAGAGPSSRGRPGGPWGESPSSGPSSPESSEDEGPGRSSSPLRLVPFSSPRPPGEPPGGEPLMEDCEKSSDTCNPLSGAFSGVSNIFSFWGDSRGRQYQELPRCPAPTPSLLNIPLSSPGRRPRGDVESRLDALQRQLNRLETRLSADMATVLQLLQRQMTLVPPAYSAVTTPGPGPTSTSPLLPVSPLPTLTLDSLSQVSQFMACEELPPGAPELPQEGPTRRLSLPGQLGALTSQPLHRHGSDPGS
# Chain of hERG (KCNH2) (Q12809 whole entry): as above
SMILES,IC50 [1],Ratio IC50 [3],Ratio IC50 [5],also measured
CCc1nn(CCOCC(F)(F)F)c2c(Nc3ccncn3)nc(N3CCNCC3)nc12,0.15 nM,,,Activity (Rattus norvegicus [2]): 10 mmHg
CCc1nn(CCOCC(F)(F)F)c2c(Nc3ccncn3)nc(N(C)C3CCN(C)CC3)nc12,0.35 nM,5650,285,remaining at 0.5 h [4]: 31%
CCCc1nn(C)c2c(=O)[nH]c(-c3cc(S(=O)(=O)N4CCN(C)CC4)ccc3OCC)nc12,,,,IC50 [6]: 30 nM
CCCOCCn1nc(CC)c2nc(N3CCNCC3)nc(Nc3ccccn3)c21,0.3 nM,,,
Cc1nn(CCOCC(F)(F)F)c2c(Nc3ccncn3)nc(N3CCN[C@H](C)C3)nc12,0.14 nM,,,Activity (Rattus norvegicus [2]): >15 mmHg; inhibition at 10 µM (hERG (KCNH2)): 24.7%
CCc1nn(CCOCC(F)(F)F)c2c(Nc3ccncn3)nc(N3CCOCC3)nc12,3.92 nM,5100,107,
CCc1nn(CCOCC(F)(F)F)c2c(Nc3ccncn3)nc(N3CCCNCC3)nc12,3.15 nM,635,69,
CCc1nn(CCOCC(F)(F)F)c2c(Nc3ccncn3)nc(N3CCCN(C)CC3)nc12,6.48 nM,287,309,
CCc1nn(CCOCC(F)(F)F)c2c(Nc3ccncn3)nc(N3CCN[C@H](C)C3)nc12,0.07 nM,,,Activity (Rattus norvegicus [7]): 23 mmHg; Activity (Rattus norvegicus [8]): Active; Activity (Rattus norvegicus [2]): >15 mmHg; half-life [9]: 5.1 h; Activity (Rattus norvegicus [10]): 27 mmHg; Activity (Rattus norvegicus [11]): 27 mmHg; clearance [12]: 18.5 mL/min/kg; Vd [13]: 7.8 L/kg; half-life [14]: 0.7 h
CCc1nn(CCOCC(F)(F)F)c2c(Nc3ccncn3)nc(N3CCNC(=O)C3)nc12,2.96 nM,,,
CCc1nn(CCOCC(F)(F)F)c2c(Nc3ccncn3)nc(NCCN)nc12,9.52 nM,> 210,> 210,
Cc1nn(CCOCC(F)(F)F)c2c(Nc3ccncn3)nc(N3CCCNCC3)nc12,9.79 nM,204,35,
Cc1nn(CCOCC(F)(F)F)c2c(Nc3ccncn3)nc(N3CCN[C@@H](C)C3)nc12,0.94 nM,,,
CCc1nn(CCOCC(F)(F)F)c2c(Nc3cc(C)ccn3)nc(N3CCNCC3)nc12,3.28 nM,170,220,remaining at 0.5 h [4]: 80%
CCc1nn(CCOC(C)C)c2c(Nc3ccccn3)nc(N3CCNCC3)nc12,0.86 nM,52,50,
CCc1nn(CCOCC(F)(F)F)c2c(Nc3cccc(C)n3)nc(N3CCNCC3)nc12,1.01 nM,,,
CCc1nn(CCOCC(F)(F)F)c2c(Nc3ccccn3)nc(N3CCNCC3)nc12,0.65 nM,450,150,remaining at 0.5 h [4]: 91%
Cc1cccc(Nc2nc(N3CCNCC3)nc3c(C)nn(CCOCC(F)(F)F)c23)n1,0.78 nM,,,IC50 [15]: 560 nM; inhibition at 10 µM (hERG (KCNH2)): 40%
Cc1ccnc(Nc2nc(N3CCNCC3)nc3c(C)nn(CCOCC(F)(F)F)c23)c1,1.84 nM,280,510,remaining at 0.5 h [4]: 75%
CCc1nn(CCOCC(F)(F)F)c2c(Nc3ccc(F)cc3)nc(N3CCNCC3)nc12,0.09 nM,,,
CCOCCn1nc(CC)c2nc(N3CCNCC3)nc(Nc3cccc(C)n3)c21,,,,IC50 [6]: 946 nM
